Laboratory results published in ChEMBL document CHEMBL3861962 (Eur J Med Chem, 2016).

How the values were obtained:
Cytochrome P450 3A4 [1] = target: T1, Cytochrome P450 3A4 (Homo sapiens, UniProt P08684); test: Drug metabolism assessed as human recombinant CYP3A4-mediated formation of N-(6-ethoxy-5-(2-methoxyphenoxy)-2,2'-bipyrimidin-4-yl)-4-(1-hydroxy-2-methylpropan-2-yl)benzenesulfonamide at 5 uM in presence of NADPH after 30 mins by LC-MS/MS analysissss; assay type: ADME; details: recombinant enzyme, 0.5 h
Method in brief: (§1)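 Substrate at 5 μM final in 100 mM potassium phosphate, pH 7.4, incubated with human liver microsomes or baculovirus-expressed recombinant CYP3A4, 2D6 or 2C9. Reaction started with 1 mM NADPH and run 0, 15 and 30 min at 37 °C. Stopped with ice-cold acetonitrile containing labetalol internal standard, then centrifuged. Supernatant analysed by LC-MS/MS on a C18 column at 40 °C. Blank was enzyme without substrate.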

[2] = Drug metabolism in human liver microsomes assessed as formation of N-(6-ethoxy-5-(2-methoxyphenoxy)-2,2'-bipyrimidin-4-yl)-4-(1-hydroxy-2-methylpropan-2-yl)benzenesulfonamide at 5 uM in presence of NADPH after 30 mins by LC-MS/MS analysissss; assay type: ADME; details: 0.5 h
Method in brief: (§2)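 Pooled human liver microsomes in 100 mM potassium phosphate, pH 7.4, with test compound at 5 μM final. Reaction started with 1 mM NADPH (final) and run at 37 °C in a shaking water bath for 0, 15 and 30 min. Stopped with an equal volume of ice-cold acetonitrile containing 0.6 μM labetalol as internal standard. Protein was spun out and the supernatant analysed by LC-MS/MS. Blank had no compound.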

Cytochrome P450 2C9 [3] = target: T2, Cytochrome P450 2C9 (Homo sapiens, UniProt P11712); test: Drug metabolism assessed as human recombinant CYP2C9-mediated formation of N-(6-ethoxy-5-(2-methoxyphenoxy)-2,2'-bipyrimidin-4-yl)-4-(1-hydroxy-2-methylpropan-2-yl)benzenesulfonamide at 5 uM in presence of NADPH after 30 mins by LC-MS/MS analysissss; assay type: ADME; details: recombinant enzyme, 0.5 h; method in brief: as §1
[4] = Metabolic stability in human liver microsomes assessed as parent compound remaining at 5 uM in presence of NADPH after 30 mins by LC-MS/MS analysis; assay type: ADME; details: read-out: Stability; method in brief: as §2
Cytochrome P450 2C9 [5] = target: T2, Cytochrome P450 2C9; test: Drug metabolism assessed as human recombinant CYP2C9-mediated metabolite formation by measuring parent compound remaining at 5 uM in presence of NADPH after 30 mins by LC-MS/MS analysis; assay type: ADME; details: recombinant enzyme, 0.5 h; method in brief: as §1
Cytochrome P450 2D6 = Cytochrome P450 2D6 (Homo sapiens, UniProt P10635); test: Drug metabolism assessed as human recombinant CYP2D6-mediated metabolite formation by measuring parent compound remaining at 5 uM in presence of NADPH after 30 mins by LC-MS/MS analysis; assay type: ADME; details: recombinant enzyme, 0.5 h; method in brief: as §1
Cytochrome P450 3A4 [6] = target: T1, Cytochrome P450 3A4; test: Drug metabolism assessed as human recombinant CYP3A4-mediated metabolite formation by measuring parent compound remaining at 5 uM in presence of NADPH after 30 mins by LC-MS/MS analysis; assay type: ADME; details: recombinant enzyme, 0.5 h; method in brief: as §1
[7] = Retention time of the compound; assay type: physicochemical
[8] = target: T3, Endothelin-1 receptor (Homo sapiens) (UniProt P25101); test: Antagonist activity at ETA receptor in human SKNMC cells assessed as inhibition of endothelin-1-mediated Ca2+ mobilization at 10 nM by fluorimetric method relative to control; assay type: functional, cell-based; details: SK-N-MC
T3 sequence (whole entry): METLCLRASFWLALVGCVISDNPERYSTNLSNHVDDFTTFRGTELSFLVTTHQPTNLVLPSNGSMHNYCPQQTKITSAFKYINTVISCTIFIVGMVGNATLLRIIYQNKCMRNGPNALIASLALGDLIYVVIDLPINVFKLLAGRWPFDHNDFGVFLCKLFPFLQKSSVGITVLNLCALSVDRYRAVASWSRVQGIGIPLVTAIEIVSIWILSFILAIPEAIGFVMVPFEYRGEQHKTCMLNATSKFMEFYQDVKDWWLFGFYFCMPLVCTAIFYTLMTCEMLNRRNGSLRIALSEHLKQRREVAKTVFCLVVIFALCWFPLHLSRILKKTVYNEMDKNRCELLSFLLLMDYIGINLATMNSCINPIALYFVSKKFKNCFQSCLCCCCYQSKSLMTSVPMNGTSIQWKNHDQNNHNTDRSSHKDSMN
Method in brief: (§3)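 ETA functional assay run by Cerep in human neuroblastoma SK-N-MC cells at 22 °C with fluorimetric read-out. Test solutions were 1, 10, 100 and 1000 nM. Agonist response is given as % of the control response to 100 nM endothelin-1. For antagonist mode, inhibition is given as % of the control endothelin-1 agonist response, with BQ-123 as reference antagonist.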

[9] = target: T3, Endothelin-1 receptor (Homo sapiens); test: Antagonist activity at ETA receptor in human SKNMC cells assessed as inhibition of endothelin-1-mediated Ca2+ mobilization at 1 nM by fluorimetric method relative to control; assay type: functional, cell-based; details: SK-N-MC; method in brief: as §3
[10] = Cytotoxicity against CHOK1 cells assessed as decrease in cell viability after 24 hrs by MTT assay; assay type: toxicity, cell-based, Cricetulus griseus; details: Chinese hamster, CHO-K1 cells
Method in brief: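 CHO-k1 cells grown in phenol-red-free DMEM/F-12 with 10% FBS, seeded at 20,000 cells/well and allowed to attach overnight. Exposure was 24 h to 0.1–200 μM, with DMSO as vehicle control. MTT at 1 mg/mL for 3 h at 37 °C, formazan dissolved in DMSO, absorbance read at 570 nm. Data given as % OD of vehicle control; IC50 taken from dose–response curve fits.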

[11] = target: T4, Endothelin receptor type B (Homo sapiens) (UniProt P24530); test: Agonist activity at human recombinant ETB receptor expressed in CHOK1 cells assessed as induction of Ca2+ mobilization at 100 nM by fluorimetric method relative to control; assay type: functional, cell-based; details: CHO-K1
T4 sequence (whole entry): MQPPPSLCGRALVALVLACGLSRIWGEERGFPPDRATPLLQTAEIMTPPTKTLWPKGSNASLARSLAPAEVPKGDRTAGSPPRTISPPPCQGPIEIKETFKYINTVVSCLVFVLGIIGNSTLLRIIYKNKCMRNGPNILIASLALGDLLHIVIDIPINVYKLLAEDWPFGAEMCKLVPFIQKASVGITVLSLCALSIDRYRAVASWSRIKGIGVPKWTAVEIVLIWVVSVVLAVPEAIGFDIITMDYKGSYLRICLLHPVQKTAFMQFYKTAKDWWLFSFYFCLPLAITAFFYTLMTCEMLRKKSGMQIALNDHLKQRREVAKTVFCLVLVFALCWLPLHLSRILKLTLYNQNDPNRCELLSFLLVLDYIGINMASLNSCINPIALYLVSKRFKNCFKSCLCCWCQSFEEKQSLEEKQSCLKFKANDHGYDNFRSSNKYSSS
Method in brief: as §3, with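 “ETB” for “ETA”, “recombinant CHO-k1” for “neuroblastoma SK-N-MC”, “BQ-788” for “BQ-123”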

[12] = target: T3, Endothelin-1 receptor (Homo sapiens); test: Antagonist activity at ETA receptor in human SKNMC cells assessed as inhibition of endothelin-1-mediated Ca2+ mobilization at 100 nM by fluorimetric method relative to control; assay type: functional, cell-based; details: SK-N-MC; method in brief: as §3
[13] = target: T4, Endothelin receptor type B (Homo sapiens); test: Agonist activity at human recombinant ETB receptor expressed in CHOK1 cells assessed as induction of Ca2+ mobilization at 1 nM by fluorimetric method relative to control; assay type: functional, cell-based; details: CHO-K1
Method in brief: as §3, with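 “ETB” for “ETA”, “recombinant CHO-k1” for “neuroblastoma SK-N-MC”, “BQ-788” for “BQ-123”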

[14] = Drug metabolism in human liver microsomes assessed as formation of 4-(1,1,1,3,3,3-hexafluoro-2-hydroxypropan-2-yl)-N-(6-(2-hydroxyethoxy)-5-(2-hydroxyphenoxy)-2,2'-bipyrimidin-4-yl)benzenesulfonamide at 5 uM in presence of NADPH after 30 mins by LC-MS/MS analysis; assay type: ADME; details: 0.5 h; method in brief: as §1
[15] = target: T4, Endothelin receptor type B (Homo sapiens); test: Antagonist activity at human recombinant ETB expressed in CHOK1 cells assessed as inhibition of endothelin-1-mediated Ca2+ mobilization at 100 nM by fluorimetric method relative to control; assay type: functional, cell-based; details: CHO-K1
Method in brief: as §3, with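 “ETB” for “ETA”, “recombinant CHO-k1” for “neuroblastoma SK-N-MC”, “BQ-788” for “BQ-123”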

Cytochrome P450 3A4 [16] = target: T1, Cytochrome P450 3A4; test: Drug metabolism assessed as human recombinant CYP3A4-mediated formation of 4-(1,1,1,3,3,3-hexafluoro-2-hydroxypropan-2-yl)-N-(6-(2-hydroxyethoxy)-5-(2-hydroxyphenoxy)-2,2'-bipyrimidin-4-yl)benzenesulfonamide at 5 uM in presence of NADPH after 30 mins by LC-MS/MS analysis; assay type: ADME; details: recombinant enzyme, 0.5 h; method in brief: as §1
[17] = target: T3, Endothelin-1 receptor (Homo sapiens); test: Agonist activity at ETA receptor in human SKNMC cells assessed as induction of Ca2+ mobilization at 10 nM by fluorimetric method relative to control; assay type: functional, cell-based; details: SK-N-MC; method in brief: as §3
[18] = target: T4, Endothelin receptor type B (Homo sapiens); test: Agonist activity at human recombinant ETB receptor expressed in CHOK1 cells assessed as induction of Ca2+ mobilization at 10 nM by fluorimetric method relative to control; assay type: functional, cell-based; details: CHO-K1
Method in brief: as §3, with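 “ETB” for “ETA”, “recombinant CHO-k1” for “neuroblastoma SK-N-MC”, “BQ-788” for “BQ-123”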

[19] = target: T4, Endothelin receptor type B (Homo sapiens); test: Antagonist activity at human recombinant ETB expressed in CHOK1 cells assessed as inhibition of endothelin-1-mediated Ca2+ mobilization at 10 nM by fluorimetric method relative to control; assay type: functional, cell-based; details: CHO-K1
Method in brief: as §3, with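 “ETB” for “ETA”, “recombinant CHO-k1” for “neuroblastoma SK-N-MC”, “BQ-788” for “BQ-123”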

Cytochrome P450 3A4 [20] = target: T1, Cytochrome P450 3A4; test: Drug level assessed as human recombinant CYP3A4-mediated compound formation treated with 4-(1,1,1,3,3,3-Hexafluoro-2-methoxypropan-2-yl)-N-(6-(2-hydroxyethoxy)-5-(2-methoxyphenoxy)-2,2'-bipyrimidin-4-yl)benzenesulfonamide at 5 uM in presence of NADPH after 30 mins by LC-MS/MS analysis; assay type: ADME; details: recombinant enzyme, 0.5 h; method in brief: as §1
[21] = target: T3, Endothelin-1 receptor (Homo sapiens); test: Agonist activity at ETA receptor in human SKNMC cells assessed as induction of Ca2+ mobilization at 100 nM by fluorimetric method relative to control; assay type: functional, cell-based; details: SK-N-MC; method in brief: as §3
[22] = target: T3, Endothelin-1 receptor (Homo sapiens); test: Agonist activity at ETA receptor in human SKNMC cells assessed as induction of Ca2+ mobilization at 1 nM by fluorimetric method relative to control; assay type: functional, cell-based; details: SK-N-MC; method in brief: as §3
[23] = target: T4, Endothelin receptor type B (Homo sapiens); test: Antagonist activity at human recombinant ETB expressed in CHOK1 cells assessed as inhibition of endothelin-1-mediated Ca2+ mobilization at 1 nM by fluorimetric method relative to control; assay type: functional, cell-based; details: CHO-K1
Method in brief: as §3, with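 “ETB” for “ETA”, “recombinant CHO-k1” for “neuroblastoma SK-N-MC”, “BQ-788” for “BQ-123”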

[24] = Drug level in human liver microsomes treated with 4-(1,1,1,3,3,3-Hexafluoro-2-methoxypropan-2-yl)-N-(6-(2-hydroxyethoxy)-5-(2-methoxyphenoxy)-2,2'-bipyrimidin-4-yl)benzenesulfonamide at 5 uM in presence of NADPH after 30 mins by LC-MS/MS analysis; assay type: ADME; details: 0.5 h; method in brief: as §1

T1 sequence (P08684 whole entry): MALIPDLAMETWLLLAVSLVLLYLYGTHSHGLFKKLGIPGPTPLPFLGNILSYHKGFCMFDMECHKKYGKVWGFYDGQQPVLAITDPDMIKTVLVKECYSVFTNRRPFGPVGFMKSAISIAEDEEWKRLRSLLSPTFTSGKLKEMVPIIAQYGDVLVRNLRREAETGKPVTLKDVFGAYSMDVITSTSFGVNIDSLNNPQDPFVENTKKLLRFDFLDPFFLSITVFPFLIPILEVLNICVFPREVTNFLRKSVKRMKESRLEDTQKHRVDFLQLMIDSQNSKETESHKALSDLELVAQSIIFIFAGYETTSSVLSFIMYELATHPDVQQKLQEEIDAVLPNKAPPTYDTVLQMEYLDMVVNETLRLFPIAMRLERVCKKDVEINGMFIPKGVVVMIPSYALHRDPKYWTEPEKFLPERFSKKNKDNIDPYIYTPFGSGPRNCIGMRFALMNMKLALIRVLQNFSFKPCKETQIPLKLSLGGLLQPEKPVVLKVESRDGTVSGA
T2 sequence (P11712 whole entry): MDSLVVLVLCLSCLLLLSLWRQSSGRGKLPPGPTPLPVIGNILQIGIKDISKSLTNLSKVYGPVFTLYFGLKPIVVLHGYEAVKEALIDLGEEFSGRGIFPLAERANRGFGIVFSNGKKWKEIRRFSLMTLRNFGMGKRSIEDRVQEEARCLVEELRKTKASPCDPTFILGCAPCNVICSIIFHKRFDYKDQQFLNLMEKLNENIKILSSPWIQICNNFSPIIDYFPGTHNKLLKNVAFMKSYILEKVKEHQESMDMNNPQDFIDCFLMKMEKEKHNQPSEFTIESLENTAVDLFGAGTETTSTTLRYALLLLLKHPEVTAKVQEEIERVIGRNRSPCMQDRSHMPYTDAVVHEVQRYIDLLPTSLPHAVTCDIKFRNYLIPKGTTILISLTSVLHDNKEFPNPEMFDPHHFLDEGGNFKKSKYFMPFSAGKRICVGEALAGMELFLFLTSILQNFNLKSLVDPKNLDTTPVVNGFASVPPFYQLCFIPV
Chain of Cytochrome P450 2D6 (P10635 whole entry): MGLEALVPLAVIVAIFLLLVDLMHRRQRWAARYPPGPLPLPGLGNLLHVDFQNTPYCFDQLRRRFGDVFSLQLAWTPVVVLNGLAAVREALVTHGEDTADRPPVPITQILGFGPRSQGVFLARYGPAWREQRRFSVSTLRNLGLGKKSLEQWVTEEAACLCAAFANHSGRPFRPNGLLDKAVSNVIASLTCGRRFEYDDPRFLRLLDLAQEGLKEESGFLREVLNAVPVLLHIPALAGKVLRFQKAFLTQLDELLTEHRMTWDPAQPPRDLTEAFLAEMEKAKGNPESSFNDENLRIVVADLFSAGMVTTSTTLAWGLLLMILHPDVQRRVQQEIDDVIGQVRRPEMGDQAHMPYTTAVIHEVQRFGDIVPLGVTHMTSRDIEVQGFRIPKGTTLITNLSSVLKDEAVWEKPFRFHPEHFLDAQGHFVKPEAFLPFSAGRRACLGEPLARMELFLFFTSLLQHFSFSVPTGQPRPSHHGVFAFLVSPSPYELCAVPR

CCOc1nc(-c2ncccn2)nc(NS(=O)(=O)c2ccc(C(C)(C)C)cc2)c1Oc1ccccc1OC
Drug metabolism (Cytochrome P450 3A4 [1]): Metabolite_Detected | Drug metabolism [2]: Metabolite_Detected | Drug metabolism (Cytochrome P450 2C9 [3]): Metabolite_Detected | remaining at 0.5 h, 5 µM [4]: 68.5% | Stability (Cytochrome P450 2C9 [5]): 99% | Stability (Cytochrome P450 2D6): > 99% | Stability (Cytochrome P450 3A4 [6]): 15% | Retention_time [7]: 5.96 min

COc1ccccc1Oc1c(NS(=O)(=O)c2ccc(C(O)(C(F)(F)F)C(F)(F)F)cc2)nc(-c2ncccn2)nc1OCCO
inhibition [8]: -5% | inhibition [9]: -9% | IC50 at 24 h [10]: > 200 µM | Activity [11]: -1% | inhibition [12]: -7% | Activity [13]: -1% | Drug metabolism [14]: Metabolite_Detected | remaining at 0.5 h, 5 µM [4]: 90.1% | inhibition [15]: 14% | Drug metabolism (Cytochrome P450 3A4 [16]): Metabolite_Detected | Activity [17]: 0% | Activity [18]: -1% | inhibition [19]: 11% | Drug metabolism (Cytochrome P450 3A4 [20]): Metabolite_Detected | Activity [21]: 0% | Stability (Cytochrome P450 2C9 [5]): 100% | Stability (Cytochrome P450 2D6): > 99% | Activity [22]: 0% | Stability (Cytochrome P450 3A4 [6]): 72.8% | inhibition [23]: 12% | Drug metabolism [24]: Metabolite_Detected | Retention_time [7]: 4.72 min
